Data from ChEMBL document CHEMBL2150861, “Fibrate-derived N-(methylsulfonyl)amides with antagonistic properties on PPARα” (Eur J Med Chem, 2012).
Activity calls are given as the source filed them. The calls are words filed in the database; no cut-off is given here.

Experiments:
[1] = target: T1, Peroxisome proliferator-activated receptor alpha (Homo sapiens, UniProt Q07869); experiment: (§1) Antagonist activity at PPARalpha expressed in HEK293 cells co-expressing GAL4 assessed as inhibition of GW7647-induced transactivation activity after 16 to 18 hrs by luciferase reporter gene assay; format: functional, cell-based
T1 sequence (Q07869 whole entry): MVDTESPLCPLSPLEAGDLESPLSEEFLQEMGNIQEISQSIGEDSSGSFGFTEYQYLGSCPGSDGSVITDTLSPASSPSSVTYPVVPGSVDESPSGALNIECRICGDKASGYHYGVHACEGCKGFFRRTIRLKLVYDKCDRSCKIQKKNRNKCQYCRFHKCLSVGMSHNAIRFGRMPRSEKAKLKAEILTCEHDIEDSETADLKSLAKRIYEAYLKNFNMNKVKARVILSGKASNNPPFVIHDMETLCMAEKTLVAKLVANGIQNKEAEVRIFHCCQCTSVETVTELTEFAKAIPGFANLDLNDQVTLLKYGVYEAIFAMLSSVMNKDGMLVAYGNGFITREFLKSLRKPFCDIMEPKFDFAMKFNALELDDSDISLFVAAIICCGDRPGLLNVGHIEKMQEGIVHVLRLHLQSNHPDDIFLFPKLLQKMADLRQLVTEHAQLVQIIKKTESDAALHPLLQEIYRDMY
Outline: (§2)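 GAL4–PPARα chimera in HEK293A cells grown to 70–80% confluency over 16 h, then switched to serum-free medium. Cells co-transfected by calcium phosphate with reporter, renilla, pGEM and receptor plasmids. […] Firefly luciferase read after 16–18 h. Five concentrations, 1–150 µM, at least three separate experiments, IC50 ± SEM.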

[2] = target: T2, Peroxisome proliferator-activated receptor alpha (Homo sapiens) (UniProt Q07869); experiment: Transactivation of PPARalpha expressed in HEK293A cells co-expressing GAL4 at 1 to 150 uM after 16 to 18 hrs by luciferase reporter gene assay; format: cell-based; details: HEK293-A
T2 sequence (whole entry): T1 sequence (Q07869 whole entry)
Outline: (§3)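 HEK293A cells cultured to 70–80% confluency, moved to serum-free medium, then calcium-phosphate co-transfected with GAL4–PPARα, luciferase reporter, renilla and pGEM plasmids. Compounds added 6 h after transfection and run in agonist mode. Firefly luciferase activity measured after 16–18 h. Five concentrations from 1 to 150 µM, at least three separate experiments, EC50 ± SEM.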

[3] = target: T3, Peroxisome proliferator-activated receptor gamma (Homo sapiens) (UniProt P37231); experiment: Transactivation of PPARgamma expressed in HEK293A cells co-expressing GAL4 at the concentration corresponding to IC50 or EC50 on PPARalpha after 16 to 18 hrs by luciferase reporter gene assay; details: HEK293-A
T3 sequence (whole entry): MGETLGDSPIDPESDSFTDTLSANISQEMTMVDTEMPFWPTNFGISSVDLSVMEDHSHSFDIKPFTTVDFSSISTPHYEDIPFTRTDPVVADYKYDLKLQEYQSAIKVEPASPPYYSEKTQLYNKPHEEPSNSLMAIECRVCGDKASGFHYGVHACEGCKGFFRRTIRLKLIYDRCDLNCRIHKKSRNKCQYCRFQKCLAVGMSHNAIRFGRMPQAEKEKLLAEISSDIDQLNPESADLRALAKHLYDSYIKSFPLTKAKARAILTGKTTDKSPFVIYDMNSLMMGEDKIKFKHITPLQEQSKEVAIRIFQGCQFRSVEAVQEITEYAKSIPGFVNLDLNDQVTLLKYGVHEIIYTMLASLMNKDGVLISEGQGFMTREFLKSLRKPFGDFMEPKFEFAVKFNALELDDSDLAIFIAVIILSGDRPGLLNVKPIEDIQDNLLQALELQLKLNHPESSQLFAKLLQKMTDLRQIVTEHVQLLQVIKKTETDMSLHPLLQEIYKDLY

[4] = target: T2, Peroxisome proliferator-activated receptor alpha (Homo sapiens); experiment: Binding affinity to PPARalpha LBD at 100 uM after 2 hrs by TR-FRET analysis
Outline: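 After 2 h incubation, excitation at 340 nm and emission at 520 and 495 nm. The 520/495 ratio is normalized to clofibric acid as 100%.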

[5] = target: T1, Peroxisome proliferator-activated receptor alpha; experiment: Binding affinity to PPARalpha LBD after 2 hrs by TR-FRET analysis
Outline: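 TR-FRET competitive binding to PPARα LBD. Five concentrations, three independent experiments. After 2 h incubation, excitation at 340 nm, emission at 520 nm (fluorescein acceptor) and 495 nm (terbium donor). Ratio 520/495 used to derive IC50.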

[6] = target: T2, Peroxisome proliferator-activated receptor alpha (Homo sapiens); experiment: Transactivation of PPARalpha expressed in HEK293A cells co-expressing GAL4 at 150 uM after 16 to 18 hrs by luciferase reporter gene assay relative to control; format: cell-based; details: HEK293-A
Outline: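 Single-concentration agonist-mode transactivation: GAL4–PPARα or GAL4–PPARγ chimera, calcium-phosphate transfected into HEK293A cells with reporter, renilla and pGEM plasmids. […] Firefly luciferase read after 16–18 h. Values are ± SEM.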

[7] = target: T2, Peroxisome proliferator-activated receptor alpha (Homo sapiens); experiment: Antagonist activity at PPARalpha expressed in HEK293A cells co-expressing GAL4 assessed as inhibition of GW7647-induced transactivation activity at 1 to 150 uM after 16 to 18 hrs by luciferase reporter gene assay; format: functional, cell-based; details: HEK293-A; outline: as §2
[8] = target: T2, Peroxisome proliferator-activated receptor alpha (Homo sapiens); experiment: as §1; format: functional, cell-based; outline: as §2
[9] = target: T1, Peroxisome proliferator-activated receptor alpha; experiment: Transactivation of PPARalpha expressed in HEK293A cells co-expressing GAL4 after 16 to 18 hrs by luciferase reporter gene assay; format: cell-based, HEK293-A; outline: as §3
[10] = target: T3, Peroxisome proliferator-activated receptor gamma (Homo sapiens); experiment: Antagonist activity at PPARgamma expressed in HEK293A cells co-expressing GAL4 after 16 to 18 hrs by luciferase reporter gene assay; format: functional, cell-based; details: HEK293-A

| IC50 [1] [nM] | Activity [2] | Activity [3] | Activity [4] | IC50 [5] [nM] | fold change (FC) [6] | inhibition [7] | inhibition [8] | EC50 [9] [nM] | inhibition [10] | Compound |
| --- | --- | --- | --- | --- | --- | --- | --- | --- | --- | --- |
| 600 | inactive | Active | 80.9% | 890 | 0.28 |  |  |  |  | CCCC(Sc1nc2cc(Cl)ccc2s1)C(=O)NS(C)(=O)=O (stereo unspecified) |
|  | inactive |  | 128% |  | 1.1 | inactive |  |  |  | CC(C)(Oc1ccc(C(=O)c2ccc(Cl)cc2)cc1)C(=O)NS(C)(=O)=O |
|  |  |  |  |  | 1.6 | inactive |  |  |  | CC(C)(Oc1ccc(Cl)cc1)C(=O)O |
| 68500 | inactive | Active | Active |  | 0.44 |  | Dose-dependent effect |  |  | CC(C)(Oc1ccc(CCNC(=O)c2ccc(Cl)cc2)cc1)C(=O)NS(C)(=O)=O |
|  |  | Active | 121% |  | 1.7 | inactive |  | 10700 |  | CC(C)(Oc1ccc(Cl)cc1)C(=O)NS(C)(=O)=O |
|  |  | Active | Active |  | 1.84 | inactive |  | 1590 |  | CCOc1ccc2nc(SC(C)C(=O)NS(C)(=O)=O)sc2c1 (stereo unspecified) |
| 8870 | inactive | Active | 137% | 480 | 0.36 |  |  |  |  | CCCC(Sc1nc2ccc(OCC)cc2s1)C(=O)NS(C)(=O)=O (stereo unspecified) |
| 46500 | inactive | Active | Active |  | 0.47 |  |  |  |  | CC(C)C(Sc1nc2cc(Cl)ccc2s1)C(=O)NS(C)(=O)=O (stereo unspecified) |
| 800 | inactive |  | 117% | 600 | 0.08 |  | Dose-dependent effect |  |  | CCCCC(Sc1nc2cc(Cl)ccc2s1)C(=O)NS(C)(=O)=O (stereo unspecified) |
|  |  | Active | 118% |  | 1.55 | inactive |  | 7100 |  | Cc1ccc(C)c(OCCCC(C)(C)C(=O)NS(C)(=O)=O)c1 |
| 900 | inactive |  | 95.3% | 950 | 0.07 |  |  |  | Active | CS(=O)(=O)NC(=O)C(Sc1nc2cc(Cl)ccc2s1)c1ccccc1 (stereo unspecified) |
| 5100 | inactive |  | Active |  | 0.04 |  |  |  | Active | CCCCCCC(Sc1nc2cc(Cl)ccc2s1)C(=O)NS(C)(=O)=O (stereo unspecified) |
